Test results as given in PubChem BioAssay AID822 (SRMLSC, 2007).
Calls of active or inactive are those of the source.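 How the source made its calls: active means half-maximal effective dose for blocking growth of human endothelial cells at most 100 µM; inactive means the rest.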

Tested on: HUVEC proliferation, viability ATP luminescence
Test: HUVEC proliferation inhibition, dose response, cell-based, ATP luminescence (AID 822);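 further: cells exposed to compound for 72 h before the ATP read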
Summary of the method: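 Material – HUVEC · Amount – 1250 HUVEC cells seeded per well · Medium – EBM plus 2% FBS · Dosing – dose series 0.039 to 20 µM, DMSO 0.2% · Times – 72 h exposure, 37 °C · Detection – ATP luminescence · Read-out basis – % viability and fitted EC50 · Format – collagen-coated plates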

| SMILES | EC50 |
| --- | --- |
| COC(=O)c1sccc1NC(=O)c1ccc2c(c1)OCO2 | 20.4 µM |
| CC1(C)CC(=O)C2=C(C1)Oc1nc3ccccc3cc1C2C(C#N)C#N (configuration not stated) | 11.4 µM |
| C/C(CC1CC2=C(CC1(C)C)C(C)(C)CCC2)=N\NC(N)=S (configuration not stated) | 4.89 µM |
| COc1ccc(Cl)cc1N1CCN(CCNC(=O)Nc2ccccc2C)CC1 | 5.83 µM |
| CCOC(=O)C(C(C)=O)c1c(Br)c(O)c(O)c2c(C(=O)c3ccc(C)cc3)coc12 (configuration not stated) | 7.17 µM |
| C=CCn1c(SCC(=O)c2c(N)n(CCC)c(=O)n(C)c2=O)nc2sc(CC)cc2c1=O | 14.9 µM |
| Cc1oc(-c2ccc(Cl)cc2)nc1CN1CCC(C(=O)N2CCN(Cc3ccccc3)CC2)CC1 | 8.43 µM |
| CCC1(C)Cc2c(sc3[nH]c(=S)n(Cc4ccccc4)c(=O)c23)CO1 (configuration not stated) | 3.07 µM |
| COc1ccc(NC(=O)c2ccccc2NC(=O)COc2ccccc2)cc1 | 11.2 µM |
| CCn1cc(C(=O)NCCc2ccccc2)c(=O)c2cc(F)c(N3CCN(C)CC3)cc21 | 16.8 µM |
| CN(c1ccccc1)S(=O)(=O)c1ccc(C(=O)Nc2nnc(-c3ccc(F)cc3)o2)cc1 | 1.74 µM |
| Brc1ccccc1OCCCn1cnc2ccccc21 | 13.2 µM |
| O=C(CCC1COc2ccccc2O1)Nc1ccc(Cl)cn1 (configuration not stated) | 17.6 µM |
| COc1ccc(OC)c(CCNC(=O)Cn2sc3nc(C)cc(C)c3c2=O)c1 | 12.1 µM |
| Cc1ccccc1-c1nc(CN2CCC(C(=O)NCCCN3CC(C)CC(C)C3)CC2)c(C)o1 (configuration not stated) | 4.85 µM |
| Cc1ccc2c(c1)c1c(n2CC(O)Cn2c(C)nc3ccccc32)/C(=N\O)CCC1 (configuration not stated) | 8.98 µM |
| CC1CCCCN1S(=O)(=O)c1ccc(C(=O)Nc2nnc(-c3ccccc3Cl)o2)cc1 (configuration not stated) | 2.71 µM |
| N#Cc1nc(-c2ccc(OCc3ccccc3)cc2)oc1NCCCn1ccnc1 | 5.83 µM |
| COc1ccc(C(C[N+](=O)[O-])c2c(-c3ccccc3)cc3ccccn23)cc1 (configuration not stated) | 11.1 µM |
| O=Cc1ccc(Sc2nnc(-c3ccccc3)o2)c([N+](=O)[O-])c1 | 11.4 µM |
| c1ccc(-c2nccc(-c3ccc(-n4cnc5ccccc54)cc3)n2)cc1 | 14.9 µM |
| COC(=O)Nc1ccc(S(=O)(=O)N2c3ccccc3CCC2C)cc1 (configuration not stated) | 9.54 µM |

| SMILES | EC50 |
| --- | --- |
| CCOc1cc(N2CCOCC2)c(OCC)cc1NC(=O)COc1cccc2cccnc12 | 14.9 µM |
| COC(=O)c1c(C)n(-c2ccc(OC)cc2)c2ccc(O)cc12 | 8.97 µM |
| CCOC(=O)c1cnc(-n2nc(C)cc2C)nc1NC1CCCCC1 | 0.27 µM |
| O/N=C1\CC/C(=N\O)c2nn(-c3ccccc3Cl)nc21 | > 10 µM (inactive) |
| CCCCCCc1cc2cc(-c3nnc(-c4ccccc4)o3)c(=O)oc2cc1O | 3.5 µM |
| COc1ccc(C(=O)Nc2ccccc2C(=O)N(Cc2ccco2)C(C(N)=O)C(C)C)cc1 (configuration not stated) | 14.6 µM |
| Cc1ccc(NC(=O)c2cc(NC(=O)c3ccco3)ccc2N2CCCCC2)cc1 | 17.9 µM |
| CN1CCN(C(=O)c2ccc(COc3ccc(Cl)cc3Cl)cc2)CC1 | 13.3 µM |
| CSc1nc2c(cnn2-c2ccc(C)c(C)c2)c(=O)[nH]1 | 17.8 µM |
| CCOC(=O)/C=C/S(=O)(=O)c1ccc(NC(C)=O)cc1 | 15.8 µM |
| c1ccc(CC2CCN(C3=Nc4cccc5cccc3c45)CC2)cc1 | 3.02 µM |
| Cc1ccc2[nH]c3c(N4CCN(Cc5ccccc5)CC4)ncnc3c2c1 | 8.08 µM |
| O=S(=O)(CCN(CCS(=O)(=O)C(F)(F)F)CC1CCCO1)C(F)(F)F (configuration not stated) | 12.5 µM |
| Cc1ccc2c(C)ccc(O)c2n1 | 7.33 µM |
| O=C(c1nn2c(C(F)(F)F)cc(-c3ccco3)nc2c1Br)N1CCCc2ccccc21 | 14.8 µM |
| Clc1ccc(COC(Cn2ccnc2)c2ccc(Cl)cc2Cl)cc1 (configuration not stated) | 6.31 µM |
| COc1ccccc1-c1cc(C(=O)Nc2cc(C)n(Cc3ccc(Cl)cc3)n2)no1 | 5.84 µM |
| CCCCOc1ccc(C(=O)C(CN2CCOCC2)c2ccccc2)cc1 (configuration not stated) | 3.08 µM |
| N#C/C(=C/c1ccc(N2CCCCCC2)o1)c1ccc(Cl)cc1 | 18.3 µM |
| COc1ccccc1N1C(=O)N(C(C)=O)C2C1Nc1ccccc1N2C (configuration not stated) | 6.17 µM |
| Cc1cccc(NC(=O)c2cc(NC(=O)c3ccco3)ccc2N2CCCCC2)c1 | 13.3 µM |
| CCSc1nnc(NC(=O)c2ccccn2)s1 | 1.81 µM |

| SMILES | EC50 |
| --- | --- |
| CC(=O)Oc1ccc(N(C(C)=O)S(=O)(=O)c2cccs2)c2ccccc12 | 9 µM |
| COc1cccc(-c2cc(C(=O)Nc3cc(C)n(Cc4ccc(Cl)cc4)n3)no2)c1 | 12.3 µM |
| O=C(CN1CCCC1)Nc1ccc(-c2nc3cc(NC(=O)CN4CCCC4)ccc3o2)cc1 | 18.9 µM |
| Cc1ccc2oc3c(c(=O)c2c1)C(c1cccc(Br)c1)N(Cc1ccco1)C3=O (configuration not stated) | 19.9 µM |
| Cc1ccc(-c2nn3c(C)nnc3s2)cc1NC(=O)c1ccc(-c2cccc(Cl)c2)o1 | 4.71 µM |
| N=c1c2c(-c3ccccc3)c(-c3ccccc3)n(Cc3ccco3)c2ncn1Cc1ccco1 | 1.82 µM |
| Nc1nc(Nc2cccc3ccccc23)nc(C2CCCC2=O)n1 (configuration not stated) | 11.4 µM |
| CCCCn1c(SCC(=O)Nc2cc(NC(=O)c3ccco3)ccc2C)nc2ccccc2c1=O | 12.2 µM |
| CC1CC(C)(C)CC2(C1)NC(=S)N(c1ccccc1)N2 (configuration not stated) | 12.3 µM |
| O=C(OCC(=O)N1CCN(C(=O)c2ccco2)CC1)c1cc(-c2ccc(Cl)c(Cl)c2Cl)nc2ccccc12 | 4.16 µM |
| COC(=O)COc1ccc(S(=O)(=O)NCCC2=CCCCC2)cc1Cl | 9.76 µM |
| CC1(c2ccccc2)CC(C)(C)N2C(=O)C3(C(C#N)=C(N)Oc4cc(O)ccc43)c3cccc1c32 (configuration not stated) | 6.69 µM |
| N/C(Cc1ccc(Cl)cc1)=N\OC(=O)c1ccc2ccccc2c1 | 9.87 µM |
| COc1ccccc1NC(=O)CC1C(=O)NCCN1C(=O)Nc1ccc(Cl)c(Cl)c1 (configuration not stated) | 10.8 µM |
| Cc1cccc(-c2nc(CN3CCCC(C(=O)NC4CCCCCC4)C3)c(C)o2)c1 (configuration not stated) | 10.8 µM |
| Oc1ccccc1-c1cc(-c2ccccc2Cl)[nH]n1 | 12.5 µM |
| Cc1ccccc1CS(=O)(=O)c1nnc([C@H](Cc2ccccc2)NC(=O)OC(C)(C)C)o1 | 11.4 µM |
| c1ccc(-c2nc3nonc3nc2-c2ccccc2)cc1 | 3.46 µM |
| Cc1cc(C)c2oc(-c3cccc(NC(=O)c4ccc(F)cc4)c3)nc2c1 | 19.3 µM |
| CCc1cc(-c2n[nH]c(C)c2Oc2ccc(C(C)C)cc2)c(O)cc1O | 6.36 µM |
| CC1(C)Cc2c(c(N3CCOCC3)nc3snc(N)c23)CO1 | 11 µM |
| CCOC(=O)c1cnc(-n2nc(C)cc2C)nc1NCc1ccc2c(c1)OCO2 | 2.34 µM |

| SMILES | EC50 |
| --- | --- |
| CCOc1cc(/C=C\c2[nH]c(=O)[nH]c(=O)c2[N+](=O)[O-])ccc1OC(C)CC (configuration not stated) | 4.12 µM |
| CC[n+]1cc(-c2ccccc2)nc(N2CCOCC2)n1 | 9.86 µM |
| Brc1ccc(-c2csc(NNC3=NCCCCC3)n2)cc1 | > 10 µM (inactive) |
| Cc1nn(CC(=O)Nc2ccc3c(c2)oc2ccccc23)c(=O)c2ccccc12 | 6.25 µM |
| Cc1cccc(N2CCN(C(=O)Cn3sc4nc(C)cc(C)c4c3=O)CC2C)c1 (configuration not stated) | 12.4 µM |
| O=[N+]([O-])c1cccnc1N1CCC(c2cc(-c3cccc(C(F)(F)F)c3)n[nH]2)CC1 | 10.6 µM |
| CCCCc1nc2sc3c(SCC(=O)NCc4ccco4)ncnc3c2c2c1CCC2 | 13.4 µM |
| O=S1(=O)C=C(Sc2nnc(-c3ccccc3)o2)c2ccccc21 | 4.25 µM |
| CCN(CC)CCn1c2ccccc2c2cnc(N)c(C#N)c21 | 15.2 µM |
| CCOc1ccccc1-n1c(CN2CCN(C(=O)c3ccco3)CC2)nc2ccccc2c1=O | 12.3 µM |
| COc1ccc(CNC(=O)c2cc3c(C)nc4ccccc4c3o2)c(OC)c1 | 11.8 µM |
| CS(=O)(=O)c1nc(-c2cccs2)cc(C(F)(F)F)n1 | 6.11 µM |
| COc1cc(/C=c2\s/c(=C(/C#N)C(=O)N3CCCC3)n(-c3ccccc3)c2=O)ccc1O | 16.3 µM |
| Cn1c(=O)n(C)c2cc(C(=O)Nc3ccc4c(c3)OCO4)ccc21 | 11.6 µM |
| O=C(COc1ccc(Cl)cc1)Nc1ccccc1C(=O)NCc1ccco1 | 16.4 µM |
| Cc1ccc2[nH]c3c(c2c1)CCC3=O | 14.7 µM |
| Cc1ccc2c(c1)[nH]c1c(N3CCN(Cc4ccccc4)CC3)ncnc12 | 7.57 µM |
| Cc1ccc2nc(NC(=O)CSc3ncnc4c3oc3ccccc34)sc2c1 | 5.79 µM |
| CCN(CC)c1ccc2c(c1)oc(=O)c1c(Cl)cc(=O)oc12 | 2.05 µM |
| CCN(CC)CC(=O)Nc1ccc(-c2nc3cc(NC(=O)CN(CC)CC)ccc3o2)cc1 | > 10 µM (inactive) |
| COc1ccc(-n2nnnc2S(=O)(=O)CC(=O)N2CCCCC2)cc1 | 7.76 µM |
| Cc1ccc(C)c(C(C)NC(=O)C2C3CCC(O3)C2C(=O)O)c1 (configuration not stated) | 16.3 µM |

| SMILES | EC50 |
| --- | --- |
| CCOC(=O)c1ccc(NC(=O)CCc2nc(-c3cccc(C)c3)no2)cc1 | 19.2 µM |
| Cc1ccccc1NS(=O)(=O)c1ccc(N2CCCC2=O)cc1 | 19.6 µM |
| Nc1nc(NC(=O)c2cccc(S(=O)(=O)N3CCCCCC3)c2)nc(-c2ccccc2)n1 | 12.8 µM |
| O=C(/C=C/c1ccc(Cl)cc1)c1cccnc1 | 17.2 µM |
| O=C(Nc1ccc(OC(F)F)c(Cl)c1)Nc1ccc2c(c1)OCO2 | 14.8 µM |
| Cc1coc2c(O)cc3c(c12)OC1(N2CCCCC2)C(=O)NCCCC31 (configuration not stated) | 7.41 µM |
| NS(=O)(=O)c1ccc(N=Cc2c(O)n(C3CCCCC3)c(=O)n(C3CCCCC3)c2=O)cc1 | 5 µM |
| Cc1nn2c(NCCCN(C)C)c3c(nc2c1-c1ccccc1)CCC3 | 12.2 µM |
| COc1ccc(NC(=O)c2cc3n(n2)C(C(F)(F)F)CC(c2ccc(OC)cc2)N3)cc1 (configuration not stated) | 9.91 µM |
| CC(C)OCCCN1C(=O)c2[nH]nc(-c3ccccc3O)c2C1c1cccc(Cl)c1 (configuration not stated) | 15.7 µM |
| Cc1ccc(C)n1NC(=O)c1ccccc1O | > 10 µM (inactive) |
| COC(=O)/C(=C\Nc1ccc(Cl)cc1Cl)NC(=O)c1ccc(Cl)cc1Cl | 7.64 µM |
| Cc1ccc(-c2csc3ncnc(Sc4nnc(CN5CCCCCC5=O)o4)c23)cc1 | 5.55 µM |
| Cn1c(=O)n(C)c2cc(NC(=O)CCl)ccc21 | 12.2 µM |
| CCCc1nc(SCC(=O)N2CCC(Cc3ccccc3)CC2)c2c(=O)n(C)c(=O)n(C)c2n1 | 10.5 µM |
| Cc1cc2c(cc1C)CSC(c1c(O)ccc3ccccc13)SC2 | 5.81 µM |
| Cc1cccc(C)c1N1CCN(c2ccc3nnc(C(F)(F)F)n3n2)CC1 | 5.78 µM |
| Cc1ccc2c(c1)c1c(n2CC(O)Cn2c(C)nc3ccccc32)CCCC1 (configuration not stated) | 10.6 µM |
| Cc1cccc2c1N(CCCOc1ccc(C(C)(C)C)cc1)C(=O)C2=O | 9.1 µM |
